Screens deposited in PubChem BioAssay by several laboratories.
Most compounds without a hit are left out; they make up all but 3.4% or so of the library.
PolyA inh: blocks polyadenylation in yeast reporter cells. S. cerevisiae SKY197-pL101 polyadenylation reporter, beta-gal luminescence; efflux-impaired pdr1/pdr3 knockout yeast; score 100 = 6 SD above DMSO. 300,000 tested, 0.02% active. activity score, % at 12 µM. AID 1875;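 active = lowest replicate activity score at least 50, where 100 means six control SD above control mean; inconclusive = lowest score under 50 but half or more replicates reach 50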;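 note: yeast exposed to compound for 9 h at 30 °C; higher score means more reporter readthrough which indicates perturbed polyadenylation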
A3A deaminase: inhibitors of human APOBEC3A DNA deaminase; P31941; recombinant A3A, FAM/TAMRA ssDNA deamination fluorescence; inhibition, % at 20 µM; 330,000 tested, 0.41% active; AID 493011;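 active = at least 40% inhibition at 20 µM here, with at most 30% in a related deaminase screen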
AHR activator: activators of human aryl hydrocarbon receptor. activation, % at 5 µM. AHR-responsive luciferase reporter cells, luminescence. P35869. 320,000 tested, 2.5% active; in the data active = activation above about 47%
Target sequence (P35869 whole entry, looked up): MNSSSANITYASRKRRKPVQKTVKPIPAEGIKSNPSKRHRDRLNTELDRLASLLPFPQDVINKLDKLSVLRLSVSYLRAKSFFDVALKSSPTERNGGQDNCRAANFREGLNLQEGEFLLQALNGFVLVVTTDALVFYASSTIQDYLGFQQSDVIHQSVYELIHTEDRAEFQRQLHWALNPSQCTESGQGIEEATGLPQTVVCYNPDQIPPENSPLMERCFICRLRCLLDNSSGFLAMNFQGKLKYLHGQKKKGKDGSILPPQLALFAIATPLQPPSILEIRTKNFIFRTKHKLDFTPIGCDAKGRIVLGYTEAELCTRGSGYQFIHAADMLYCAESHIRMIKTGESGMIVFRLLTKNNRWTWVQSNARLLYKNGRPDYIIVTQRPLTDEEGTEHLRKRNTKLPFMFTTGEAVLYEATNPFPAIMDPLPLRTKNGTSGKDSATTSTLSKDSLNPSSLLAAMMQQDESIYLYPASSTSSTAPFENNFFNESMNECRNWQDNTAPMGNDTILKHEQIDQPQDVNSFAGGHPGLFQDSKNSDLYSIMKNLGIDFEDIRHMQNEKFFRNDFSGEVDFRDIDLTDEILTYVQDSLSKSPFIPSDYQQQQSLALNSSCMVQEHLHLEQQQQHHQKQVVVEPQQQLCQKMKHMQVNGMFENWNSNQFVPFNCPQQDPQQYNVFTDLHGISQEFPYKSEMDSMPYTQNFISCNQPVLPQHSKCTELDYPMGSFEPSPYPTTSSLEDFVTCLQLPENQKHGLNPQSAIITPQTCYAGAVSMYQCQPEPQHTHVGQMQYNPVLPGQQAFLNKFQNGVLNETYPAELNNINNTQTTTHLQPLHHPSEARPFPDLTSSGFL
Arrestin-AP2 inh: blocks beta-arrestin peptide binding to AP2 adaptin. FITC-arrestin peptide / GST-AP2 beads, flow cytometry; AP2 beta2 appendage carries R879A mutation. inhibition, % at 10 µM. 340,000 tested, 0.31% active;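 active = inhibition above a set limit, near 3 SD of compounds lacking own fluorescence, cut at about 54% in these data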
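test system = AP2 appendage R879A on GSH beads | buffer or medium = PBS plus Tween 20 (0.05%) and BSA (0.1%) | incubation = 12 min plus 1 h, RT | detection = bead flow cytometry, FITC channel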
A3G deaminase: inhibitors of human APOBEC3G DNA deaminase | Q9HC16 | recombinant A3G, ssDNA deamination FAM/TAMRA fluorescence | inhibition, % at 20 µM | 330,000 tested, 0.28% active | AID 493012;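 active = inhibition of at least 40% at 20 µM, with no more than 30% in the related APOBEC3A deaminase screen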
UCH37 inh: inhibitors of human deubiquitinating enzyme UCH37; purified proteasome/UCH37, Ub-AMC cleavage fluorescence; inhibition, % (test concentration not listed); 330,000 tested, 0.33% active; AID 588478;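 active = mean inhibition over replicate wells above about 20%, limit read from the data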
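assay system = human UCH37 enzyme supplied as purified proteasome complex | amount = proteasome at 0.15 nM in the dispensed enzyme solution | schedule = 30 min compound-proteasome preincubation then 25 min substrate reaction, room temperature | measured by = fluorescence, ex 355 nm, em 460 nm | benchmarks = no-proteasome wells (full inhibition) and compound-free wells (no inhibition)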
Numbers stand for hits; – = inactive; ? = inconclusive; · = no result shown.

SMILES | PolyA inh | A3A deaminase | AHR activator | Arrestin-AP2 inh | A3G deaminase | UCH37 inh
COc1ccc(OC)c(NC(=S)N(CCc2c(C)[nH]c3ccccc23)Cc2cccs2)c1 | – | – | 50.0 | – | – | –
CCn1c2ccccc2c2cc(NC(=O)COc3ccccc3OC)ccc21 | – | – | 62.3 | – | – | –
O=C1C(=O)c2c(C(=O)c3ccccc3)coc2-c2ccccc21 | – | – | 52 | – | – | –
c1ccc2c(C3=NNC(=NC4CCCCC4)SC3)c[nH]c2c1 | – | – | 57 | – | – | –
COc1ccc(C=NN2CCN(c3ccccc3OC)CC2)cc1OC | · | · | · | · | · | –
O=C1c2ccccc2NC(c2ccc(-c3ccccc3F)o2)N1O (stereo not drawn) | · | – | 54 | – | – | –
CCOc1ccc(C=NN2C(=O)C(CC(=O)Nc3ccc(F)cc3F)SC2=NC)cc1OC (stereo not drawn) | · | · | · | · | · | –
COc1ccc(-c2[nH]c(-c3ccc(SC)cc3)nc2SCC(=O)Nc2nccs2)cc1 | – | – | 52 | – | – | ·
O=C(O)c1cccc2c(C=NNc3ccccn3)c[nH]c12 | · | · | · | · | · | –
O=c1[nH]c(Nc2nc3ccccc3o2)nc2c1CCCC2 | – | – | 55 | – | – | –
O=C(Cn1cncn1)c1ccc(Cl)cc1 | – | – | – | – | – | –
CCOc1ccc(C=NNC(=O)C(=O)N2CCCCCC2)c2ccccc12 | · | · | · | · | · | –
O=c1c2c(-c3cccs3)csc2ncn1N=Cc1ccc(OC(F)F)cc1 | · | · | · | · | · | –
CC(Cc1ccccc1)=NNC(=O)CCCC(=O)NN=C(C)Cc1ccccc1 | · | · | · | · | · | –
O=C(Nc1ccc(Cl)cc1)Nc1ccccc1CC[N+](=O)[O-] | – | – | 67 | – | – | –
CCOc1ccccc1Nc1nc2ccccc2[nH]1 | – | – | 50.1 | – | – | –
Cc1ccc(C)c(NCC(O)c2ccccc2)c1 (stereo not drawn) | – | – | 52 | – | – | –
COc1ccc(NC(=O)N2CCc3ccccc3C2)cc1 | – | – | · | – | – | –
COc1cccc(-c2nnc(NC(=O)c3cccs3)s2)c1 | – | – | 64 | – | – | –
O=C(CN(C1CC1)S(=O)(=O)c1ccc(S(=O)(=O)N2CCCCCC2)cc1)Nc1ccccc1 | – | – | – | – | – | –
NCCSc1c(-c2ccc(Cl)cc2)[nH]c2ccccc12 | – | – | 48 | – | – | –
Cc1ccc(C=NN2C(=O)c3ccccc3NC2c2ccc(C)cc2)cc1 (stereo not drawn) | · | · | · | · | · | –
C=CCn1cc(/C=C2\SC(N3CCOCC3)=NC2=O)c2ccccc21 | – | – | 71 | – | – | –
Oc1[nH]c2ccccc2c1C=Nc1ccc2c(c1)OCO2 | – | – | 58 | – | – | –
CC(=O)NN1CCc2cc3ccc(C)cc3nc21 | – | – | – | – | – | –
SMILES | PolyA inh | A3A deaminase | AHR activator | Arrestin-AP2 inh | A3G deaminase | UCH37 inh
COc1ccc(CCNC(=O)CC(C)=NNC(=O)C23CC4CC(CC(C4)C2)C3)cc1OC | · | · | · | · | · | –
O=[N+]([O-])c1ccc(C2=Nc3cc(Cl)ccc3OC2)cc1 | – | – | 67 | – | – | –
CCn1c2ccccc2c2cc(NC(=O)CSc3nnc(-c4ccc(OC)cc4)n3N)ccc21 | – | – | 48.5 | – | – | –
CSc1ccc(C=NNc2ccc(S(=O)(=O)Nc3ccccc3C(=O)O)cc2[N+](=O)[O-])cc1 | · | – | – | – | – | 22.4
CC(C)CCN1C(=O)c2cccc3c(N)ccc(c23)C1=O | – | – | 65 | – | – | ·
O=C(NN=Cc1cccnc1)c1ccccc1O | · | · | · | · | · | –
COc1ccc(C)cc1NC(=O)C(=O)NCc1ccncc1 | – | – | 50 | – | – | –
COc1ccc(C2CC2C(C)=NOC(=O)c2ccc(F)cc2)cc1 (stereo not drawn) | · | · | · | · | · | –
Cn1nccc1C(=O)NN=Cc1cccnc1 | · | · | · | · | · | –
O=c1oc2ccccc2c(Nc2cc3ccccc3cc2O)c1[N+](=O)[O-] | – | – | 63 | – | – | –
Cn1cc(Br)c(C(=O)NN=Cc2cccc(OC3CSC3)c2)n1 | · | · | · | · | · | –
O=C(NC(C(=O)NN=Cc1ccccc1)c1n[nH]c(=O)c2ccccc12)c1ccccc1 (stereo not drawn) | · | · | · | · | · | –
COC(=O)NN=C(C)c1ccc(OC(F)F)cc1 | · | · | · | · | · | –
Cc1ccccc1-c1ccc(/C=C2/SC(N3CCOCC3)=NC2=O)o1 | – | – | – | – | – | –
CC(CC(=O)N1CCN(C=O)CC1)=NNC(=O)c1cccc([N+](=O)[O-])c1 | · | · | · | · | · | –
O=C(NN=Cc1ccc(O)cc1)c1cncc(Br)c1 | · | · | · | · | · | –
COc1ccc(-c2nc(-c3cccnc3)no2)cc1OC | – | – | – | – | – | –
O=C(Cc1ccc(Br)cc1)NN=Cc1ccc(-c2cccc(C(=O)O)c2)o1 | · | · | · | · | · | –
CCOC(=O)c1ccc(Cl)c(NC(=O)c2cccnc2)c1 | – | – | – | · | – | –
COc1ccccc1/C=C1\SC(=S)N(CCC(=O)NNC(=O)c2ccccc2O)C1=O | – | – | 56 | – | – | –
COc1cc2c(cc1NC(=O)COCC(=O)O)oc1ccccc12 | – | – | · | – | – | –
CCC(=O)Nc1ccc(NC(=O)c2c(C)nc3ccccn23)cc1 | – | – | – | – | – | –
CC(C)(C)c1ccc(-c2nnc(N)s2)cc1 | – | – | 63 | – | – | –
CC(=O)c1c(C)[nH]c(C(=O)CSc2nnc(C)s2)c1C | – | – | 67.7 | – | – | –
O=C(O)c1ccccc1NS(=O)(=O)c1cccc(C(F)(F)F)c1 | – | – | – | – | – | –
SMILES | PolyA inh | A3A deaminase | AHR activator | Arrestin-AP2 inh | A3G deaminase | UCH37 inh
CCOCCCNc1ncnc2c1[nH]c1ccccc12 | – | – | 50 | – | – | –
Cn1nc(-c2ccc(Cl)cc2)nc2c(=O)n(C)c(=O)nc1-2 | – | – | – | · | – | 92
Cc1cc(NC(=O)CC2CCCC2)n(-c2nc3ccccc3[nH]2)n1 | – | – | – | – | – | –
COc1ccc(N/C(N)=N/c2nc(C)cc(C)n2)c(OC)c1 | – | – | 63 | – | – | –
COc1ccc(CNC(=S)NN=C(C)c2ccc(OC)cc2)cc1 | · | · | · | · | · | –
COc1ccc(-c2cc(OC)c3ccccc3n2)cc1 | – | – | 60 | – | – | –
Cc1cc(C)nc(SCC(=O)c2c(N)n(C)c(=O)n(C)c2=O)n1 | – | – | 50 | – | – | –
Clc1ccc(-c2nnc(-c3ccccc3)c(-c3c[nH]c4ccccc34)n2)cc1 | – | – | 50.8 | – | – | –
CC(C)Oc1ccc(C=NNC(=O)c2nnn(-c3nonc3N)c2CN(C)C2CCCCC2)cc1 | · | · | · | · | · | –
CCNN=C(Cc1nc2ccccc2[nH]1)c1ccccc1 | · | · | · | · | · | –
COc1ccc(N(C(C)=O)c2nc(C)cc(C)c2C#N)c(OC)c1 | – | – | 77.5 | – | – | –
O=C(NN=Cc1cn(-c2ccccc2)nc1-c1cccnc1)c1cccnc1 | · | · | · | · | · | –
